Legend:
A549 [1] = experiment: Growth inhibition of human A549 cells after 18 hrs; type: functional, cell-based; conditions: A549, 18 h
Method in brief: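 Sulforhodamine B (SRB) assay on A-549 human lung cancer cells. Compounds were first screened at 10 µM. Those active at 10 µM were retested at 1, 2.5 and 5 µM, and IC50 was calculated from these concentrations.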

DLD-1 = experiment: Cytotoxicity against human DLD1 cells assessed as cell growth inhibition after 18 hrs; type: functional, cell-based; conditions: DLD-1, 18 h
PC-3 [2] = experiment: Cytotoxicity against human PC3 cells assessed as reduction in cell viability after 48 hrs by SRB assay; type: functional, cell-based; conditions: PC-3, 48 h
Method in brief: (§1)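 SRB assay. Compounds active at 10 µM in the primary screen were retested at 1, 2.5 and 5 µM, and IC50 was calculated from these concentrations. The normal breast epithelial line fR2 was tested alongside the cancer lines.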

PC-3 [3] = experiment: Growth inhibition of human PC3 cells at 10 uM after 48 hrs by SRB assay relative to control; type: functional; conditions: PC-3, 48 h, read-out: GI
Method in brief: (§2)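 Primary SRB screen of every compound at a single concentration of 10 µM. Growth inhibition is expressed relative to control.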

[4] = Selectivity index, ratio of IC50 for human FR2 cells to IC50 for human MCF7 cells; type: functional
Method in brief: (§3)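 Selectivity index is the IC50 in normal breast epithelial fR2 cells divided by the IC50 in each cancer line. All IC50 values come from the SRB assay.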

MCF7 [5] = experiment: Growth inhibition of human MCF7 cells at 10 uM after 48 hrs by SRB assay relative to control; type: functional; conditions: MCF7, 48 h, read-out: GI; method in brief: as §2
[6] = Selectivity index, ratio of IC50 for human FR2 cells to IC50 for human PC3 cells; type: functional; method in brief: as §3
MIA PaCa-2 [7] = experiment: Growth inhibition of human MIAPaCa2 at 10 uM after 48 hrs by SRB assay relative to control; type: functional; conditions: MIA PaCa-2, 48 h, read-out: GI; method in brief: as §2
[8] = Selectivity index, ratio of IC50 for human FR2 cells to IC50 for human MIAPaCa2 cells; type: functional; method in brief: as §3
[9] = Selectivity index, ratio of IC50 for human FR2 cells to IC50 for human A549 cells; type: functional; method in brief: as §3
HCT-116 [10] = experiment: Induction of mitochondrial membrane potential loss in human HCT116 cells after 24 hrs by rhodamine-123 dye based fluorescence microscopy; type: functional, cell-based
Method in brief: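 HCT-116 cells were treated at 0.7, 1.4, 2.0 and 2.5 µM and stained with rhodamine-123. Loss of membrane potential was read as a decrease in fluorescence compared with untreated cells.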

HCT-116 [11] = experiment: Induction of morphological changes in human HCT116 cells assessed as change in cell morphology after 24 hrs by phase contrast microscopic method; type: functional, cell-based
Method in brief: (§4)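 HCT 116 cells were treated at 0.7, 1.4, 2.0 and 2.5 µM for 24 h, then examined under a phase contrast microscope for growth arrest and morphological change.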

HCT-116 [12] = experiment: Antimigratory activity in human HCT116 cells assessed as inhibition of wound closure after 24 hrs by wound healing assay; type: functional, cell-based
Method in brief: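 HCT 116 monolayers were scratched, then treated at 1.4, 2.0 and 2.5 µM for 24 h. Wound area was measured at 0 and 24 h. Migration was derived from the recovered scratch area relative to 0 h and to the matching control.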

HCT-116 [13] = experiment: Antiproliferative activity against human HCT116 cells assessed as reduction in colony formation after 14 days by crystal violet staining based clonogenic assay; type: functional, cell-based
Method in brief: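 HCT 116 cells were treated at 0.7, 1.4 and 2.8 µM. Colonies formed over 14 days of treatment and were compared with untreated control.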

A549 [14] = experiment: Growth inhibition of human A549 cells at 10 uM after 48 hrs by SRB assay relative to control; type: functional; conditions: A549, 48 h, read-out: GI; method in brief: as §2
MCF7 [15] = experiment: Cytotoxicity against human MCF7 cells assessed as reduction in cell viability after 48 hrs by SRB assay; type: functional, cell-based; conditions: MCF7, 48 h; method in brief: as §1
HCT-116 [16] = experiment: Induction of morphological changes in human HCT116 cells assessed as cell growth arrest after 24 hrs by phase contrast microscopic method; type: functional, cell-based; method in brief: as §4
HCT-116 [17] = experiment: Growth inhibition of human HCT116 cells at 10 uM after 48 hrs by SRB assay relative to control; type: functional; conditions: HCT-116, 48 h, read-out: GI; method in brief: as §2
HCT-116 [18] = experiment: Cytotoxicity against human HCT116 cells assessed as reduction in cell viability after 48 hrs by SRB assay; type: functional, cell-based; conditions: HCT-116, 48 h; method in brief: as §1
MIA PaCa-2 [19] = experiment: Cytotoxicity against human MIAPaCa2 cells assessed as reduction in cell viability after 48 hrs by SRB assay; type: functional, cell-based; conditions: MIA PaCa-2, 48 h; method in brief: as §1
[20] = Selectivity index, ratio of IC50 for human FR2 cells to IC50 for human HCT116 cells; type: functional; method in brief: as §3
[21] = Cytotoxicity against human FR2 cells assessed as reduction in cell viability after 48 hrs by SRB assay; type: cell-based; conditions: FR2, 48 h; method in brief: as §1
A549 [22] = experiment: Cytotoxicity against human A549 cells assessed as reduction in cell viability after 48 hrs by SRB assay; type: functional, cell-based; conditions: A549, 48 h; method in brief: as §1

Molecule `C=C(C)[C@@H]1CC[C@]2(C(=O)OCC(N)(CO)CO)CC[C@]3(C)[C@H](CC[C@@H]4[C@@]5(C)CC[C@H](OC(C)=O)C(C)(C)[C@@H]5CC[C@]43C)[C@@H]12` has an IC50 (A549 [1]) of 2500 nM.

`C=C(C)[C@@H]1CC[C@]2(COC(C)=O)CC[C@]3(C)[C@H](CC[C@@H]4[C@@]5(C)CC[C@H](O[C@H]6O[C@H](CO)[C@@H](O)[C@H](O)[C@H]6O)C(C)(C)[C@@H]5CC[C@]43C)[C@@H]12` gave an IC50 (DLD-1) of 4450 nM.

With `C=C(C)[C@@H]1CC[C@]2(C(=O)O)CC[C@]3(C)[C@H](CC[C@@H]4[C@@]5(C)C/C(=C\c6ccc([N+](=O)[O-])cc6)[C@H](O)C(C)(C)[C@@H]5CC[C@]43C)[C@@H]12` the IC50 (PC-3 [2]) was 1600 nM, the inhibition of growth at 10 µM (PC-3 [3]) was 56% and the “Ratio IC50” value [4] was 4.8. The inhibition of growth at 10 µM (MCF7 [5]) was 85%, the “Ratio IC50” value [6] was 10.5 and the inhibition of growth at 10 µM (MIA PaCa-2 [7]) was 81%. For the same molecule, the “Ratio IC50” value [8] was 5.25, the “Ratio IC50” value [9] was 11.2 and the Activity (HCT-116 [10]) was “Dose-dependent effect”. The Activity (HCT-116 [11]) was “Dose-dependent effect”, the inhibition (HCT-116 [12]) was “Dose-dependent effect” and the inhibition (HCT-116 [13]) was “Dose-dependent effect”. For the same molecule, the inhibition of growth at 10 µM (A549 [14]) was 73%, the IC50 (MCF7 [15]) was 3500 nM and the Activity (HCT-116 [16]) was “Dose-dependent effect”. For the same molecule, the inhibition of growth at 10 µM (HCT-116 [17]) was 92%, the IC50 (HCT-116 [18]) was 1360 nM and the IC50 (MIA PaCa-2 [19]) was 3200 nM. The “Ratio IC50” value [20] was 12.35, the IC50 [21] was 16800 nM and the IC50 (A549 [22]) was 1500 nM.

Reference: ChEMBL document CHEMBL4052644, “Synthesis of novel benzylidene analogues of betulinic acid as potent cytotoxic agents” (Eur J Med Chem, 2017)
